Laboratory results taken from ChEMBL document CHEMBL1127011, “Structure-activity relationship of glycine betaine analogs on osmotolerance of enteric bacteria” (1993).

How the values were obtained:
Format in all cases: functional
Escherichia coli [1] = assay: Maximum NaCl molar concentration that showed 50% bacterial growth in Escherichia coli ATCC 25922 at minimum media (MM)
In short: (§1)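 Single colony from MacConkey agar subcultured overnight in minimal medium at 37 °C. Inoculum: 1:200 dilution of 0.5 McFarland standard (~5 × 10^5 cfu/mL final) into minimal medium with NaCl 0.1–1 M in 0.1 M steps. Test compound 0.1 mM, alone or with GB or Chol 0.1 mM. OD600 read at 48 h. Endpoint is highest NaCl giving ≥50% growth versus full-growth tubes. Mean of three ±SD.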

Escherichia coli [2] = assay: Maximum NaCl molar concentration that showed 50% bacterial growth in Escherichia coli 31 at MM+0.1 mmol Choline; in short: as §1
Escherichia coli [3] = assay: Maximum NaCl molar concentration that showed 50% bacterial growth in Escherichia coli 31 at minimum media (MM); in short: as §1
Escherichia coli [4] = assay: Maximum NaCl molar concentration that showed 50% bacterial growth in Escherichia coli K10 at MM+0.1 mmol Choline; in short: as §1
Escherichia coli [5] = assay: Maximum NaCl molar concentration that showed 50% bacterial growth in Escherichia coli K10 at minimum media (MM); in short: as §1
Escherichia coli [6] = assay: Maximum NaCl molar concentration that showed 50% bacterial growth in Escherichia coli ATCC 25922 at MM+0.1 mmol GB (Glycine Betaine); in short: as §1
Escherichia coli [7] = assay: Maximum NaCl molar concentration that showed 50% bacterial growth in Escherichia coli K10 at MM+0.1 mmol GB (Glycine Betaine); in short: as §1
Escherichia coli [8] = assay: Maximum NaCl molar concentration that showed 50% bacterial growth in Escherichia coli 31 at MM+0.1 mmol GB (Glycine Betaine); in short: as §1
Escherichia coli [9] = assay: Maximum NaCl molar concentration that showed 50% bacterial growth in Escherichia coli ATCC 25922 at MM+0.1 mmol Choline; in short: as §1

| Compound | Max salt tolerance (Escherichia coli [1]) | Max salt tolerance (Escherichia coli [2]) | Max salt tolerance (Escherichia coli [3]) | Max salt tolerance (Escherichia coli [4]) | Max salt tolerance (Escherichia coli [5]) | Max salt tolerance (Escherichia coli [6]) | Max salt tolerance (Escherichia coli [7]) | Max salt tolerance (Escherichia coli [8]) | Max salt tolerance (Escherichia coli [9]) |
| --- | --- | --- | --- | --- | --- | --- | --- | --- | --- |
| C[N+](C)(C)CC(=O)Nc1ccc(S(=O)(=O)NC(=O)C[N+](C)(C)C)cc1.[Cl-].[Cl-] | 0.5 | 0.9 | 0.73 | 0.86 | 0.56 | 0.83 | 0.9 | 0.9 | 0.8 |
| C[N+]1(CS(=O)(=O)[O-])CCCCC1 | 0.13 | 0.88 | 0.43 | 0.5 | 0.35 | 0.86 | 0.9 | 0.93 | 0.2 |
| C[N+](C)(C)CC(=O)[N-]S(=O)(=O)c1ccccc1 | 0.5 | 0.9 | 0.73 | 0.86 | 0.56 | 0.83 | 0.9 | 0.9 | 0.8 |
| C[N+](C)(C)CC(=O)[N-]S(=O)(=O)c1ccc(NC(=O)CCl)cc1 | 0.1 | 0.8 | 0.63 | 0.8 | 0.3 | 0.86 | 0.86 | 0.9 | 0.8 |
| C[N+](C)(C)CC(=O)Nc1ccc(S(N)(=O)=O)cc1.[Cl-] | 0.5 | 0.9 | 0.73 | 0.86 | 0.56 | 0.83 | 0.9 | 0.9 | 0.8 |
| C[N+]1(CS(=O)(=O)[O-])CCCC1 | 0.13 | 0.86 | 0.7 | 0.6 | 0.5 | 0.87 | 0.97 | 0.93 | 0.2 |
| C[N+](C)(C)CC(=O)[N-]S(=O)(=O)c1ccc(NC(=O)CI)cc1 | 0.1 | 0.8 | 0.63 | 0.8 | 0.3 | 0.86 | 0.86 | 0.9 | 0.8 |
| CCC(=O)Nc1ccc(S(=O)(=O)[N-]C(=O)C[N+](C)(C)C)cc1 | 0.4 | 0.8 | 0.7 | 0.83 | 0.57 | 0.86 | 0.9 | 0.9 | 0.8 |
| C[N+](C)(C)CS(=O)(=O)[O-] | 0.27 | 0.9 | 0.83 | 0.9 | 0.83 | 0.86 | 0.93 | 0.9 | 0.33 |
| C[N+]1(CS(=O)(=O)[O-])CCOCC1 | 0.2 | 0.9 | 0.77 | 0.87 | 0.63 | 0.83 | 0.97 | 0.97 | 0.23 |
| CC(=O)Nc1ccc(S(=O)(=O)[N-]C(=O)C[N+](C)(C)C)cc1 | 0.4 | 0.8 | 0.7 | 0.83 | 0.57 | 0.86 | 0.9 | 0.9 | 0.8 |
| Br.C[N+](C)(C)CC(=O)[N-]S(=O)(=O)c1ccc(NC(=O)CBr)cc1 | 0.1 | 0.8 | 0.63 | 0.8 | 0.3 | 0.86 | 0.86 | 0.9 | 0.8 |
| C[N+](C)(C)CC(=O)NS(=O)(=O)c1ccc(N)cc1.[Cl-] | 0.5 | 0.9 | 0.73 | 0.86 | 0.56 | 0.83 | 0.9 | 0.9 | 0.8 |
| C[N+](C)(C)CP(=O)([O-])O [HYDROGEN (TRIMETHYLAMMONIO)METHYLPHOSPHONATE] | 0.33 | 0.83 | 0.6 | 0.77 | 0.4 | 0.8 | 0.87 | 0.9 | 0.77 |
